Measurements as given in ChEMBL document CHEMBL4364329, “Prodrug Activation by a Viral Protease: Evaluating Combretastatin Peptide Hybrids To Selectively Target Infected Cells” (ACS Med Chem Lett, 2019).
Activity calls are given as the source filed them. The rule behind the calls is not given here. Non-standard residues stand in square brackets, D forms with d. Residues, ends and D or L forms follow the SMILES beside them. ξ: configuration not given here. *: point of attachment. X1 = COc1ccc(/C=C\c2cc(OC)c(OC)c(OC)c2)cc1N*; 2Abz = Nc1ccccc1C(=O)O; ξNle = CCCCC(N)C(=O)O; Bz = O=C(c1ccccc1)*

Legend:
HeLa = experiment: Cytotoxicity against human HeLa cells harboring Dengue virus serotype 2 NS2B-NS3 protease assessed as reduction in cell viability after 72 hrs by cell titer blue assay; type: functional, cell-based
Summary of the method: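 DENV2 protease-expressing HeLa cells (DENV2proHeLa) were incubated with compound for 72 h. CC50 was determined from triplicate wells.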

Tubulin (Sus scrofa) = Tubulin (Sus scrofa) (UniProt P02554+P02550); experiment: Inhibition of porcine tubulin polymerization at 10 uM preincubated at 37 degC for 30 mins followed by chilling to 0 degC and subsequent addition of GTP by microtiter plate based absorbance detection assay relative to control; type: protein assay
[1] = target: Genome polyprotein (dengue virus type 2) (UniProt P29990); experiment: Inhibition of Dengue virus serotype 2 NS2B-NS3 protease expressed in Escherichia coli BL21 lambda (DE3) cells at 250 uM preincubated with enzyme for 15 mins followed by 2-Abz-Nle-Lys-Arg-Arg-Ser-(3-NO2)-Tyr-NH2 FRET substrate addition measured for 15 mins by fluorescence analysis
[2] = test system: CCCCC(NC(=O)c1ccccc1N)C(=O)N[C@@H](CCCCN)C(=O)N[C@@H](CCCNC(=N)N)C(=O)N[C@@H](CCCNC(=N)N)C(=O)N[C@@H](CO)C(=O)N[C@@H](Cc1ccc(O)cc1)C(N)=O; experiment: (§1) Substrate activity at Dengue virus serotype 2 NS2B-NS3 protease expressed in Escherichia coli BL21 lambda (DE3) cells assessed as Km for compound hydrolysis in TRIS buffer at pH 9 incubated for 10 mins at room temperature by Lineweaver-Burk plot analysis; type: ADME, dengue virus type 2
Summary of the method: (§2)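 Recombinant DENV NS2B-NS3 protease at 1 μM incubated with substrate from 100 μM up to 1 mM in pH 9 buffer for 10 min at room temperature. Triplicate wells. Km, vmax and kcat were derived from a Lineweaver–Burk plot.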

[3] = test system: COc1ccc(/C=C\c2cc(OC)c(OC)c(OC)c2)cc1NC(=O)CNC(=O)[C@H](CCCNC(=N)N)NC(=O)[C@H](CCCNC(=N)N)NC(=O)c1ccccc1; experiment: as §1; type: ADME, dengue virus type 2; summary of the method: as §2
[4] = test system: COc1ccc(/C=C\c2cc(OC)c(OC)c(OC)c2)cc1NC(=O)CNC(=O)CNC(=O)[C@H](CCCNC(=N)N)NC(=O)[C@H](CCCNC(=N)N)NC(=O)c1ccccc1; experiment: as §1; type: ADME, dengue virus type 2; summary of the method: as §2
[5] = test system: COc1ccc(/C=C\c2cc(OC)c(OC)c(OC)c2)cc1NC(=O)[C@H](C)NC(=O)[C@H](CCCNC(=N)N)NC(=O)[C@H](CCCNC(=N)N)NC(=O)c1ccccc1; experiment: as §1; type: ADME, dengue virus type 2; summary of the method: as §2
[6] = test system: COc1ccc(/C=C\c2cc(OC)c(OC)c(OC)c2)cc1NC(=O)CNC(=O)[C@H](CCCNC(=N)N)NC(=O)[C@H](CCCCN)NC(=O)c1ccccc1; experiment: as §1; type: ADME, dengue virus type 2; summary of the method: as §2

Tubulin (Sus scrofa), sequence (P02550 whole entry, looked up): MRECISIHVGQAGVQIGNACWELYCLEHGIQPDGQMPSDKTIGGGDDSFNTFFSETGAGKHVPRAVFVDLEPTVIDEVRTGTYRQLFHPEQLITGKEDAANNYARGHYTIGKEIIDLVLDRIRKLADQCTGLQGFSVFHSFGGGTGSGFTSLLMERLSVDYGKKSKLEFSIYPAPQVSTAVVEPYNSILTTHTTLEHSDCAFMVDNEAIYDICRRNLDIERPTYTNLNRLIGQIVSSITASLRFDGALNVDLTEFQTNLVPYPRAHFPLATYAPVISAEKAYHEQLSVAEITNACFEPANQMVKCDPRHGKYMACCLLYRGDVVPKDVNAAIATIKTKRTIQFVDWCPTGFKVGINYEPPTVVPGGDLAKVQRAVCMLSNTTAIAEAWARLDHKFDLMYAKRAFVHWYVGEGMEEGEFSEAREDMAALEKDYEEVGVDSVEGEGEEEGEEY
Tubulin (Sus scrofa), sequence (P02554 whole entry, looked up): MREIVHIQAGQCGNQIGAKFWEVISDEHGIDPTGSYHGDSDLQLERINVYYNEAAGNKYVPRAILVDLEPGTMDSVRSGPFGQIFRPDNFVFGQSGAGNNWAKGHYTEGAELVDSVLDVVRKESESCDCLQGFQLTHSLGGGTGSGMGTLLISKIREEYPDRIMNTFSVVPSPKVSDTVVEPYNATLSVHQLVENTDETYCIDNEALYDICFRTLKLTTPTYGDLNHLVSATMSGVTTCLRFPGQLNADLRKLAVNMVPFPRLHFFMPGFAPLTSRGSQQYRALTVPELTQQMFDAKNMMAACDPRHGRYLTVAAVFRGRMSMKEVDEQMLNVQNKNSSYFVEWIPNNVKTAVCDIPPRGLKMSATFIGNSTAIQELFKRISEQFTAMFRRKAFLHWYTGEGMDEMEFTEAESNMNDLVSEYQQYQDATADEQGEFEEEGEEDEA

Molecule | Activity (HeLa) | inhibition (Tubulin (Sus scrofa)) | also measured
COc1ccc(/C=C\c2cc(OC)c(OC)c(OC)c2)cc1N | Toxic | 33.1% | –
COc1ccc(/C=C\c2cc(OC)c(OC)c(OC)c2)cc1NC(=O)CCNC(=O)[C@H](CCCNC(=N)N)NC(=O)[C@H](CCCNC(=N)N)NC(=O)c1ccccc1 | Toxic | 3.4% | –
COc1ccc(/C=C\c2cc(OC)c(OC)c(OC)c2)cc1NC(=O)CN | – | 61% | –
COc1ccc(/C=C\c2cc(OC)c(OC)c(OC)c2)cc1NC(=O)CNC(=O)[C@H](CCCNC(=N)N)NC(=O)[C@H](CCCCN)NC(=O)c1ccccc1 | Toxic | -5.7% | –
COc1ccc(/C=C\c2cc(OC)c(OC)c(OC)c2)cc1NC(=O)CNC(=O)[C@H](CCCNC(=N)N)NC(=O)[C@H](CCCNC(=N)N)NC(=O)c1ccccc1 | Toxic | 26% | –
COc1ccc(/C=C\c2cc(OC)c(OC)c(OC)c2)cc1NC(=O)[C@H](C)N | – | 40.5% | –
COc1ccc(/C=C\c2cc(OC)c(OC)c(OC)c2)cc1NC(=O)[C@H](C)NC(=O)[C@H](CCCNC(=N)N)NC(=O)[C@H](CCCCN)NC(=O)c1ccccc1 | – | -4.9% | –
COc1ccc(/C=C\c2cc(OC)c(OC)c(OC)c2)cc1NC(=O)[C@H](C)NC(=O)[C@H](CCCNC(=N)N)NC(=O)[C@H](CCCNC(=N)N)NC(=O)c1ccccc1 | Toxic | 3.4% | –
COc1ccc(/C=C\c2cc(OC)c(OC)c(OC)c2)cc1NC(=O)[C@H](CO)NC(=O)[C@H](CCCNC(=N)N)NC(=O)[C@H](CCCCN)NC(=O)c1ccccc1 | – | -4.2% | –
COc1ccc(/C=C\c2cc(OC)c(OC)c(OC)c2)cc1NC(=O)[C@H](CO)NC(=O)[C@H](CCCNC(=N)N)NC(=O)[C@H](CCCNC(=N)N)NC(=O)c1ccccc1 | Toxic | 1.9% | –
COc1ccc(/C=C\c2cc(OC)c(OC)c(OC)c2)cc1O | Toxic | 60.3% | –
N=C(N)NCCC[C@H](NC(=O)[C@H](CCCNC(=N)N)NC(=O)c1ccccc1)C(=O)O (Bz-Arg-Arg-OH) | – | – | inhibition [1]: 35%
N=C(N)NCCC[C@H](NC(=O)[C@H](CCCCN)NC(=O)c1ccccc1)C(=O)O (Bz-Lys-Arg-OH) | – | – | inhibition [1]: 12.2%
COc1ccc(/C=C\c2cc(OC)c(OC)c(OC)c2)cc1NC(=O)CNC(=O)CNC(=O)[C@H](CCCNC(=N)N)NC(=O)[C@H](CCCNC(=N)N)NC(=O)c1ccccc1 (Bz-RRGG-X1) | Toxic | 13.4% | –
CCCCC(NC(=O)c1ccccc1N)C(=O)N[C@@H](CCCCN)C(=O)N[C@@H](CCCNC(=N)N)C(=O)N[C@@H](CCCNC(=N)N)C(=O)N[C@@H](CO)C(=O)N[C@@H](Cc1ccc(O)cc1)C(N)=O (stereo partly drawn) (H-[2Abz][ξNle]KRRSY-NH2) | – | inactive | –
Genome polyprotein (Dengue virus 2 Thailand/16681/84) | – | – | Km [2]: 182 µM; Vmax [2]: 10.1 µM/min; kcat [2]: 0.168 s⁻¹; Km [3]: 225 µM; Vmax [3]: 6.18 µM/min; kcat [3]: 0.103 s⁻¹; Km [4]: 144 µM; Vmax [4]: 4.69 µM/min; kcat [4]: 0.0782 s⁻¹; Km [5]: 949 µM; Vmax [5]: 17 µM/min; kcat [5]: 0.284 s⁻¹; Km [6]: 173 µM; Vmax [6]: 2.14 µM/min; kcat [6]: 0.0357 s⁻¹
